Measured values of several laboratories.
AMY2: Pancreatic alpha-amylase (AMY2, Sus scrofa, UniProt P00690)
CHRM2: Muscarinic acetylcholine receptor M2 (CHRM2, Homo sapiens, UniProt P08172)
D14: D14 (Arabidopsis thaliana, UniProt Q9SQR3)
ATM: Serine-protein kinase ATM (ATM, Homo sapiens, UniProt Q13315)

SMILES | target | test | conditions | measurement | value
C1=C/COCc2cc(ccc2OCCN2CCCC2)Nc2nccc(n2)-c2cccc(c2)COC/1 | Myosin-IIIb (MYO3B, Homo sapiens, UniProt Q8WXR4) | binding | 0.1 µM | remaining binding | 100%
O=c1cc(-c2ccc(O)cc2)oc2c(Br)c(O)c(Br)c(O)c12 | AMY2 | enzyme activity, inhibitor | 50 µM, 30 min | inhibition | 68.2%
Cc1cc(S(=O)(=O)N[C@H]2CC[C@H](CN3CCN(c4ccc(C5CCC(=O)NC5=O)cc4F)CC3)CC2)ccc1Nc1ncc(C(F)(F)F)c(N2CCC[C@](C)(O)C2)n1 (stereo partly drawn) | Cyclin-dependent kinase 4 (CDK4, Homo sapiens, UniProt P11802) | binding, competition with immobilised ligand | 1 µM | remaining binding | 100%
NC/C(=C\F)COc1cccc(Cn2c(=S)[nH]c(=O)c3[nH]cnc32)c1 | CHRM2 | ligand displacement, radioligand | 10 µM | inhibition | < 50%
CC1=C(/C=C/C(C)=C/C=O)C(C)(C)C[C@H](O)C1 | D14 | thermal stability, DSF | 1 µM | ΔTm | 0.28 °C
O=c1c(O)c(-c2ccc(O)cc2)oc2cc(O)cc(O)c12 | AMY2 | enzyme activity, inhibitor | 50 µM, 30 min | inhibition | 88.9%
Cc1cc(F)cc2c(CCC(=O)N[C@@H]3C(=O)NC[C@H]3O)c(-c3ccc(F)cc3)[nH]c12 | CHRM2 | cell-free assay | 10 µM | inhibition | -4%
O=c1c(O)c(-c2ccc(O)c(O)c2)oc2cc(O)cc(O)c12 | AMY2 | enzyme activity, inhibitor | 50 µM | inhibition | 94.1%
CC1=CC(O/C=C2/C(=O)OC3c4ccccc4CC23)OC1=O (racemic) | D14 | thermal stability, DSF | 1 µM | ΔTm | -0.035 °C
C#Cc1cc(-c2cc(Nc3nc(N[C@@H](C)c4ccc(F)cn4)ncc3Cl)n[nH]2)ccc1C=O | MAP kinase-activated protein kinase 5 (MAPKAPK5, Homo sapiens, UniProt Q8IW41) | enzyme activity, inhibitor | 0.2 µM | inhibition | 14.9%
COc1ccc2oc(-c3ccc4nc(N)oc4c3)c/c(=N\c3ccccc3NC(=O)CCN)c2c1 | ATM | binding, competition with immobilised ligand | 1 µM | remaining binding | 94%
O=C1C[C@@H](c2ccc(O)cc2)Oc2cc(O)cc(O)c21 | AMY2 | enzyme activity, inhibitor | 50 µM | inhibition | 33.3%
CCCCC(=O)Nc1ccc(-c2ccc3ncn(CCC)c(=O)c3c2)cn1 | Serine/threonine-protein kinase 24 (STK24, Homo sapiens, UniProt Q9Y6E0) | binding, competition with immobilised ligand | 0.5 µM | remaining binding | 97%
CC(=O)/C=C/C=C(C)/C=C/C1=C(C)CC(O)CC1(C)C (stereo in doubt) | D14 | thermal stability, DSF | 1 µM | ΔTm | 0.09 °C
COc1cc(O)c2c(c1)O[C@H](c1ccccc1)CC2=O | AMY2 | enzyme activity, inhibitor | 50 µM | inhibition | 12.8%
Cc1cc(O)c(-c2ccc([C@@H](C)CN(C)C)cc2)c2c1[nH]c(=O)c1sccc12 | ATM | cell-free assay, inhibitor | 0.1 µM, lysate | inhibition | 6.43%
O=c1c(O)c(-c2ccc(O)cc2O)oc2cc(O)cc(O)c12 | AMY2 | enzyme activity, inhibitor | 50 µM, 30 min | inhibition | 55.1%
CC1=C(/C=C/C(C)=C/C=O)C(C)(C)CCC1 | D14 | thermal stability, DSF | 1 µM | ΔTm | 0 °C
